The values below come from ChEMBL document CHEMBL2169833, “Solubility-driven optimization of phosphodiesterase-4 inhibitors leading to a clinical candidate” (J Med Chem, 2012).

Usually IC50 stands for the midpoint of a concentration-inhibition curve. Broadly, the Cmax is the highest concentration seen after dosing. In general, AUC refers to concentration integrated over time. The low end stands for less exposure, the high end for more exposure. The term half-life denotes the time needed for the level to fall by half in the phase considered. A low value points to rapid decline. The term Tmax denotes the time from dosing to the highest level. What is called clearance is a measure of how efficiently the substance is removed, as volume per time. Lower therefore signals inefficient removal. A word on the ED50: it is the dose at which the effect has come halfway, by size or by number of responders.

≈ marks a conversion by molar mass, not a printed value.

Data set [1] deals with 3',5'-cyclic-AMP phosphodiesterase 4B (Homo sapiens, UniProt Q07343). The data set is described as follows: Inhibition of human PDE4B-mediated [3H]CAMP hydrolysis after 30 to 60 mins by scintillation proximity assay. Summed up:
(§1)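 Enzyme was diluted in 10 mM Tris-HCl pH 7.5 with 1 mM EDTA to give 10–30% substrate hydrolysis. Substrate was [3H]-cAMP (0.1 μCi) with 1 μM cAMP. Inhibitors were tested at 10 concentrations with 1% DMSO, 30−60 min at room temperature, stopped with PDE SPA beads and counted. IC50 came from curves. Mean of ≥2 experiments in duplicate, SEM where n ≥ 3.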
A general note: Scintillation proximity formats need no separation of bound from free tracer.

Data set [2] deals with 3',5'-cyclic-AMP phosphodiesterase 4D (Homo sapiens, UniProt Q08499). Description: Inhibition of human PDE4D-mediated [3H]CAMP hydrolysis after 30 to 60 mins by scintillation proximity assay. Summed up: as §1
Data set [3] in a line: Thermodynamic aqueous solubility of the compound at pH 6.8. The data set is classed as physicochemical. Conditions: buffer; for solubility thermodynamic: read-out: Therm_solubility.
Data set [4] deals with 3',5'-cyclic-AMP phosphodiesterase 4A (Homo sapiens, UniProt P27815). The data set is described as follows: Inhibition of human PDE4A-mediated [3H]CAMP hydrolysis after 30 to 60 mins by scintillation proximity assay. Summed up: as §1
A further data set has as its target Phosphodiesterase 4 (Homo sapiens, UniProt P27815+Q08499+Q07343+Q08493). Description: Inhibition of PDE4 in human PBMC assessed as inhibition of LPS-induced TNFalpha production incubated for 10 mins prior to LPS-challenge measured after 20 hrs by sandwich ELISA. Summed up:
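Human PBMC were isolated from normal donors by Ficoll−Hypaque and grown at 1 × 10⁶ cells/mL in RPMI1640 with 10% FCS. Compound was preincubated 10 min, then LPS added (10 ng/mL, stock added). Cells were incubated 20 h at 37 °C in 5% CO₂. Supernatant TNF-α was measured by sandwich ELISA at OD405 (sensitivity ~10 pg/mL). IC50 came from inhibition curves.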

Data set [5] can be described thus: Volume of distribution at steady state in rat at 2.1 umol/kg, iv. The data set is classed as ADME, organism-based. Conditions: in vivo, read-out: Vdss. Summed up: (§2)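 Rat PK after iv and po dosing, some compounds given as the potassium or sodium salt. Vehicle was PBS or 25/75 PEG200/PBS. Dose matched formulation strength: iv 1.05, 2.1 or 4.2 μmol/kg; po 2.1 or 4.2 μmol/kg. For some compounds iv and po used the same dose (2.1 or 4.2 μmol/kg).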

Data set [6] can be described thus: Cmax in rat at 2.1 umol/kg, po. The data set is classed as ADME, organism-based. Particulars: in vivo. Also on record: dose 2.1 umol/kg, route oral. Summed up: as §2
The subject of data set [7] is Rattus norvegicus. The data set is described as follows: (§3) Oral bioavailability in rat at 2.1 umol/kg. The data set is classed as ADME, organism-based. Particulars: in vivo. Summed up: as §2
In data set [8] the test system is Rattus norvegicus. The data set is described as follows: (§4) AUC total in rat at 2.1 umol/kg, po. Format: ADME, organism-based, Plasma. Particulars: in vivo. Summed up: as §2
A short description of data set [9]: Half life in rat at 2.1 umol/kg, po. Format: ADME, organism-based. Conditions: in vivo. Summed up:
as §2

Data set [10] has as its system Rattus norvegicus. The data set is described as follows: Antiinflammatory activity in po dosed ovalbumin-sensitized Brown Norway rat assessed as inhibition of ovalbumin-induced eosinophil influx into BALF administered 2 hrs prior to ovalbumin-challenge measured after 24 hrs. The data set is classed as functional. Summed up: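 Brown Norway rats were actively sensitized and dosed orally at 0.3, 1 or 3 mg/kg, or with vehicle PEG200:saline 1:1, 2 h before inhaled ovalbumin challenge. Saline-challenged rats served as controls. Eosinophils were counted in BAL fluid 24 h after challenge. Mean ± SEM, 5−10 animals per group. ED50 was estimated.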

For data set [11], the system named is Rattus norvegicus. Description: AUC total in rat at 4.2 umol/kg, po. Conditions: in vivo. Format: ADME, organism-based, Plasma. Summed up: as §2
A short description of data set [12]: Half life in rat at 4.2 umol/kg, po. Particulars: in vivo. Format: ADME, organism-based. Summed up:
as §2

In data set [13] the test system is Rattus norvegicus. Description: Oral bioavailability in rat at 4.2 umol/kg. Conditions: in vivo. The data set is classed as ADME, organism-based. Summed up: as §2
The nature of data set [14]: Tmax in rat at 4.2 umol/kg, po. Format: ADME, organism-based. Conditions: in vivo. Summed up: as §2
Data set [15] in a line: Volume of distribution at steady state in rat at 1.05 umol/kg, iv. Format: ADME, organism-based. Conditions: in vivo, read-out: Vdss. Summed up: as §2
Data set [16] is described as follows: Tmax in rat at 2.1 umol/kg, po. Format: ADME, organism-based. Conditions: in vivo. Summed up: as §2
Data set [17] can be described thus: as §3. Format: ADME, organism-based. Conditions: in vivo, 2.1 umol/kg. Summed up: as §2
Data set [18] in a line: as §4. The data set is classed as ADME, organism-based, Plasma. Conditions: plasma, 2.1 umol/kg. Summed up:
as §2

A short description of data set [19]: Clearance in rat at 1.05 umol/kg, iv. The data set is classed as ADME, organism-based. Conditions: in vivo. Summed up:
as §2

A short description of data set [20]: AUC total in ferret at 3.42 umol/kg, ig. The data set is classed as ADME, organism-based, Mustela putorius furo. Particulars: plasma, po. Summed up:
(§5)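 Ferret PK after intragastric dosing as a solution in PEG200/saline (50/50, v/v) at 3.42 μmol/kg, with one compound at 2.98 μmol/kg. Plasma levels were measured. Detection limits were 0.5 μM for roflumilast and <0.02 μM for its N-oxide metabolite.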

Data set [21] is described as follows: Tmax in ferret at 3.42 umol/kg, ig. The data set is classed as ADME, organism-based, Mustela putorius furo. Conditions: in vivo, po. Summed up:
as §5

Data set [22] is described as follows: Cmax in ferret at 3.42 umol/kg, ig. Format: ADME, organism-based, Mustela putorius furo. Also on record: dose 3.42 umol/kg, route intragastric. Particulars: in vivo, po. Summed up:
as §5

A short description of data set [23]: Half life in ferret at 3.42 umol/kg, ig. The data set is classed as ADME, organism-based, Mustela putorius furo. Particulars: in vivo, po. Summed up:
as §5

The test system of another data set is Mustela putorius furo. The data set is described as follows: Toxicity in ferret assessed as emesis at 0.075 to 4.8 mg/kg, po after 4 hrs. Also on record: dose 0.075-4.8 mg/kg, route oral. Format: organism-based. Particulars: in vivo.
Another data set deals with Mus musculus. The data set is described as follows: Antiinflammatory activity in po dosed BALB/c mouse assessed as inhibition of LPS-induced neutrophil influx into BALF administered 1 hr prior to LPS-challenge measured after 3 hrs. Format: functional. Summed up: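 Mice were given vehicle (PEG200:saline 1:1) or compound orally at 1−30 mg/kg, 1 h before LPS challenge. The control group got vehicle with PBS challenge. Animals were killed 3 h after challenge. Pooled from two experiments, 6−15 mice per group. Mann−Whitney test versus vehicle/LPS animals.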

Sequence of 3',5'-cyclic-AMP phosphodiesterase 4D (Q08499 whole entry): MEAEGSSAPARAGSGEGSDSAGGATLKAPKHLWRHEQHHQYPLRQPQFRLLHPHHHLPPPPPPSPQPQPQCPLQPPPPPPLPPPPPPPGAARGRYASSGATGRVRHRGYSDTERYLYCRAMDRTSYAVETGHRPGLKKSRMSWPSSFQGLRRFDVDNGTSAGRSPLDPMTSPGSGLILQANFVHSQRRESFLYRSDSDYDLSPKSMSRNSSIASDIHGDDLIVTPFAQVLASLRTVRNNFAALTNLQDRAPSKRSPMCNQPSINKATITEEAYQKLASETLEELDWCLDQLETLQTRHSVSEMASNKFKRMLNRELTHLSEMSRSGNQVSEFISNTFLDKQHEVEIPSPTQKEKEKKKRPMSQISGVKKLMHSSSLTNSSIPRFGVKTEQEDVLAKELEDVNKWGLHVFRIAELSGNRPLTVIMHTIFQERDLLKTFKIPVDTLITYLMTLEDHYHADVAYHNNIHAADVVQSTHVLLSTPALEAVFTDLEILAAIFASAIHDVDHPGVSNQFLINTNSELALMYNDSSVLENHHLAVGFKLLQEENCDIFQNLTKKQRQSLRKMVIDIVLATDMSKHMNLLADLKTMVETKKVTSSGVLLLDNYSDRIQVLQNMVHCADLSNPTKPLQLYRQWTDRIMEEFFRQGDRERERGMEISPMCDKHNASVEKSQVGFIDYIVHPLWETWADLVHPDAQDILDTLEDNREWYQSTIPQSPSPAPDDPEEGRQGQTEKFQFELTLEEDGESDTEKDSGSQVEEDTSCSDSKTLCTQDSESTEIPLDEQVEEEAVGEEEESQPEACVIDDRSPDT
Sequence of 3',5'-cyclic-AMP phosphodiesterase 4B (Q07343 whole entry): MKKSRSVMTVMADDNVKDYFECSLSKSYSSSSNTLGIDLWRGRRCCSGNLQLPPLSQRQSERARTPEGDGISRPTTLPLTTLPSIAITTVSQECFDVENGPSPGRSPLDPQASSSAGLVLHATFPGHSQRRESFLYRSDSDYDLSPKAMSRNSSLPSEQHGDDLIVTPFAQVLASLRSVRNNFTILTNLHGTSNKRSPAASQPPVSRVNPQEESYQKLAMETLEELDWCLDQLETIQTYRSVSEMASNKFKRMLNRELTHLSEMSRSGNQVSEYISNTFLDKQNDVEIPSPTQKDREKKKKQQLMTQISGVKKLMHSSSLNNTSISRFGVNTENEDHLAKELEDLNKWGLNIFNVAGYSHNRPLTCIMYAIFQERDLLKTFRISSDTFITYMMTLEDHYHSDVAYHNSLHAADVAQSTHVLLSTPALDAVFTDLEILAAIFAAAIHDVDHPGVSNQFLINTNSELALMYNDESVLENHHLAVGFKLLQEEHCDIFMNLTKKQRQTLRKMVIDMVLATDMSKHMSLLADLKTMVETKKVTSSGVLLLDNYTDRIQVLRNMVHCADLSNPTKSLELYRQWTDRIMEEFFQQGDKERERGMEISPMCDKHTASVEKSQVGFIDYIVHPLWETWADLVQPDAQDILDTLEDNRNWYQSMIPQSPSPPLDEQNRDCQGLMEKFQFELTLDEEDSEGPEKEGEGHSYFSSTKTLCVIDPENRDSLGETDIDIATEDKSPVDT
Sequence of 3',5'-cyclic-AMP phosphodiesterase 4A (P27815 whole entry): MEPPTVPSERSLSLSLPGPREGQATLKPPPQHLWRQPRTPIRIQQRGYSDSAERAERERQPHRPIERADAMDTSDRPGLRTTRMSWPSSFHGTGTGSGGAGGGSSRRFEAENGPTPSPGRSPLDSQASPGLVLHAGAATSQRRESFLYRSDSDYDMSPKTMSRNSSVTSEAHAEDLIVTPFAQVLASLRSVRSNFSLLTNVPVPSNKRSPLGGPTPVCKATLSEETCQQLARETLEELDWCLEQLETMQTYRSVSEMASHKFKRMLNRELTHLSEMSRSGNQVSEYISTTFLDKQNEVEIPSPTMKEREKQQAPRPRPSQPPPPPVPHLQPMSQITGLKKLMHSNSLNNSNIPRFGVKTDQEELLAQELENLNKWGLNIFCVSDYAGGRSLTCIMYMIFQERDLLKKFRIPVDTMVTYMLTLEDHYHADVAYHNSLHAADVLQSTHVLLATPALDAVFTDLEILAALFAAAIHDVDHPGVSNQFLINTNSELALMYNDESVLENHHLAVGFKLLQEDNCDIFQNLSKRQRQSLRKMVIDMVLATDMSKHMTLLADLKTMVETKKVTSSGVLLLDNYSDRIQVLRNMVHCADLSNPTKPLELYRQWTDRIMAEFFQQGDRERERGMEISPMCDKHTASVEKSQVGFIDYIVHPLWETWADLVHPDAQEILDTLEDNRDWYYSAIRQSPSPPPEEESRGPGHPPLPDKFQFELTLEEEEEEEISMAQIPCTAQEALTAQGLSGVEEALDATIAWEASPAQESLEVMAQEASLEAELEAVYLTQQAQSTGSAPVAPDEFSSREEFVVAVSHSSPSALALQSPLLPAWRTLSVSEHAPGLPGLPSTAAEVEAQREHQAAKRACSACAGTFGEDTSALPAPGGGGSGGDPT

Regarding `CSc1cccc(-c2nc([C@H]3CC[C@H](C(=O)O)CC3)cc3cccnc23)c1`, the 50% inhibitory concentration (IC50) in [1] amounted to 17 nM; in data set [2] it was 6 nM; in data set [4], 27 nM; on Phosphodiesterase 4, 19 nM. Moreover, the solubility thermodynamic in data set [3] was 1100 µg/mL (≈ 2910 µM).

Regarding `O=C([O-])[C@H]1CC[C@H](c2cc3cccnc3c(-c3cccc(F)c3)n2)CC1.[K+]`, the Vd in data set [5] amounted to 0.09 L/kg. In data set [6], this compound yielded a Cmax of 4.6 µM. In the data set with Rattus norvegicus [7], this compound had an F of 52%. The compound further gave an AUC with Rattus norvegicus [8] of 4408 µM·min. In addition, the half-life in data set [9] is 9 h.

Take `COc1cccc(-c2nc(N3CCC(C(=O)O)CC3)cc3cccnc23)c1`: the IC50 in data set [1] is 615 nM; in data set [2], 45 nM; in data set [4], 537 nM; at Phosphodiesterase 4, 1930 nM. For the same compound, the solubility thermodynamic in data set [3] was over 1000 µg/mL.

Consider `O=C(O)[C@H]1CC[C@H](c2cc3cccnc3c(-c3cccc(OC(F)(F)F)c3)n2)CC1` [listing 1 of 2 here], for which the inhibition result in the data set with Rattus norvegicus [10] was “Dose-dependent effect”.

Take `O=C([O-])C1CCN(c2cc3cccnc3c(-c3cccc(F)c3)n2)CC1.[Na+]`: in [5], the Vd was 0.24 L/kg. Besides, the AUC with Rattus norvegicus [11] stood at 3919 µM·min. The same compound showed a half-life in data set [12] of 17 h. Besides, the F in the data set on Rattus norvegicus [13] amounted to 70%. In addition, in [14], the Tmax is 2.88 h.

`O=C(O)[C@H]1CC[C@H](c2cc3cccnc3c(-c3cccc(F)c3)n2)CC1`: the inhibition result in the data set with Rattus norvegicus [10] was “Dose-dependent effect”.

`O=C([O-])C1CCN(c2cc3cccnc3c(-c3cccc(OC(F)(F)F)c3)n2)CC1.[Na+]`: in [15], the Vd stood at 0.25 L/kg. Further, the Tmax in data set [16] was 2.88 h. Moreover, the highest level in [6] (Cmax) was 4.49 µM. Moreover, the bioavailability in [17] was 149%. Also, the AUC in data set [18] was 54.4 µM·h. The compound also gave a half-life in [9] of 7 h. Also, in [19], the clearance was 0.98 mL/min/kg.

In the case of `O=C(O)[C@H]1CC[C@H](c2cc3cccnc3c(-c3cccc(OC(F)(F)F)c3)n2)CC1` [listing 2 of 2 here], the ED50 with Rattus norvegicus [10] was found to be 2 mg/kg. Also, the half-inhibitory concentration (IC50) in [1] was determined as 43 nM; in data set [2], 24 nM; in data set [4], 107 nM; at Phosphodiesterase 4 it was 52 nM. The compound further had an AUC in data set [20] of 49.7 µM·h. For the same compound, in data set [3], the solubility thermodynamic was 6 µg/mL (≈ 14.4 µM). Also, the Tmax in data set [21] was 1.75 h. The compound further registered a Cmax in data set [22] of 10.5 µM. This compound returned a half-life in data set [23] of 1.87 h. For the same compound, the Activity result in the data set with Mustela putorius furo was “Non-toxic”.

In the case of `O=C(Nc1c(Cl)cncc1Cl)c1ccc(OC(F)F)c(OCC2CC2)c1` [ROFLUMILAST], the ED50 with Mus musculus was determined as 12.4 mg/kg; with Rattus norvegicus [10], 0.74 mg/kg. Further, the Activity entry with Mustela putorius furo is “Toxic”.

On to `COc1cccc(-c2nc([C@H]3CC[C@H](C(=O)O)CC3)cc3cccnc23)c1`, for which the IC50 worked out at 156 nM in data set [1], 64 nM in data set [2], 242 nM in data set [4] and 151 nM at Phosphodiesterase 4. This compound also showed a Therm_solubility in data set [3] of 150 µg/mL.
